Assay results reported in ChEMBL document CHEMBL3763145, “Niizalactams A-C, Multicyclic Macrolactams Isolated from Combined Culture of Streptomyces with Mycolic Acid-Containing Bacterium” (J Nat Prod, 2015).
Calls of active or inactive are those of the source.

Assays:
[1] = system: P388; assay: Cytotoxicity against mouse P388 cells assessed as reduction in cell viability at 0.78 to 100 uM after 4 days by MTT assay; assay type: functional, cell-based
Procedure, shortened: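 P388 cells kept in RPMI 1640 with 10% FBS and penicillin/streptomycin, 37 °C, 5% CO2. Compounds added from DMSO or methanol solutions to 1 × 10^5 cells/mL suspension at final 100 to 0.78 μM (twofold series); 4 days exposure. MTT (1 mg/mL) added 4 h, pellet dissolved in DMSO, absorbance read at 570 nm.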

[2] = system: Saccharomyces cerevisiae; assay: Antimicrobial activity against Saccharomyces cerevisiae at 1.25 to 10 ug/disc after 1 to 2 days by disc diffusion method; assay type: functional, organism-based
Procedure, shortened: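 Saccharomyces cerevisiae precultured in LB broth; 1 mL added to 20 mL agar (5.0% glucose, 0.5% peptone, 0.2% yeast extract, 0.4% K2HPO4, 0.2% KH2PO4, 0.02% MgSO4·7H2O, pH 5.6). Disks (6 mm) at 10, 5, 2.5, 1.25 μg/disk; 37 °C, 1 to 2 days; inhibition rings checked.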

[3] = system: Candida albicans; assay: Antimicrobial activity against Candida albicans at 1.25 to 10 ug/disc after 1 to 2 days by disc diffusion method; assay type: functional, organism-based
Procedure, shortened: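 Candida albicans precultured in LB broth; 1 mL broth seeded directly into 20 mL agar of 4.0% glucose, 1.0% peptone, pH 5.7. 6 mm paper disks at 10, 5, 2.5, 1.25 μg/disk; plates held at 37 °C for 1 to 2 days and scored for inhibition rings.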

[4] = system: Bacillus subtilis; assay: Antimicrobial activity against Bacillus subtilis at 1.25 to 10 ug/disc after 1 to 2 days by disc diffusion method; assay type: functional, organism-based
Procedure, shortened: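 Bacillus subtilis precultured in LB broth; 1 mL broth added directly to 20 mL LB agar. Paper disks (6 mm) loaded at 10, 5, 2.5 and 1.25 μg/disk placed on plates; incubation at 37 °C for 1 to 2 days; read-out was presence of inhibition rings around disks.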

Measured: Activity

CC1=C\C=C\[C@H]2[C@H](O)[C@@H](C)CN2C(=O)CC(=O)/C=C/C(C)=C/C=C/[C@@H](O)[C@H](O)[C@H](O)C(=O)/C=C\C=C\1
inactive: all assays above

CC1=C\[C@H]2[C@@H]3[C@@H](O)[C@H](O)[C@H](O)C(=O)[C@@H]3C=C[C@@H]2/C(C)=C/C=C/C=C/[C@@H](C)CNC(=O)CC(=O)\C=C\1
inactive: all assays above

CC1=C\C=C\[C@H]2[C@H](O)[C@@H](C)CN2C(=O)CC(=O)/C=C/C(C)=C/C=C/C[C@H](O)[C@H](O)C(=O)/C=C\C=C\1
inactive: all assays above
